Screening data: PubChem BioAssay, several laboratories
Compounds with a hit are over-represented: about 9.8% of the library has one in this group of screens.
PMI act satM6P = human PMI activators, high substrate, primary screen, biochemical, fluorescence intensity, near-saturating mannose 6-phosphate; AID 1216, 2008; activation factor at 20 µM; actives 0.34% (n = 190,000); coupled PMI enzyme assay, resazurin fluorescence, 20 min; hits give high values; 1 = untreated enzyme, 0 = substrate-free blank; Mannose-6-phosphate isomerase (Homo sapiens), P34949;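 active = activation factor of 2 or more at 20 µM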
Target sequence (P34949 whole entry, looked up): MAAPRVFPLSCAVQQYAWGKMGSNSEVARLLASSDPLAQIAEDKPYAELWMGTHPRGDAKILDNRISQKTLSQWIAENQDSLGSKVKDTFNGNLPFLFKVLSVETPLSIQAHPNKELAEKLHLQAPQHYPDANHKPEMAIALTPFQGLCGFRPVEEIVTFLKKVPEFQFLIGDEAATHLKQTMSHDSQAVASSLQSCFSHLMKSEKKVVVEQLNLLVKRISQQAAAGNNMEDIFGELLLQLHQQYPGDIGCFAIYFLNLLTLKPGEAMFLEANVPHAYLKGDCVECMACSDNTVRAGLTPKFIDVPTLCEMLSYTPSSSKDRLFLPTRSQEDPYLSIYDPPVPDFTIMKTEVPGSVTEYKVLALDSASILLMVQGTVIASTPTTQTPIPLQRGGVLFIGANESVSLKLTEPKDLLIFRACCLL
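Test system – human PMI in coupled enzyme assay · Timing – 20 min incubation at room temperature · Detection – Diaphorase-driven resazurin-to-resorufin fluorescence, excitation 544, emission 590 nm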
PMI act = activators of human PMI, primary screen, biochemical, fluorescence intensity, near-Km mannose 6-phosphate; Mannose-6-phosphate isomerase (Homo sapiens), P34949; purified human PMI, coupled resazurin fluorescence, 20 min; hits give high values; 1 = vehicle control, 0 substrate-free wells; activation factor at 20 µM; actives 0.005% (n = 190,000);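 active = activation factor of 2 or more at 20 µM, relative to plate controls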
Calpain2 inh = inhibitors of pig calpain II, primary screen, biochemical, fluorogenic peptide substrate, 1536-well. inhibition, % at 16 µM. purified calpain II, 30 min. actives 0.37% (n = 220,000). AID 1236, 2008;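 active = inhibition above about 50%, limit read from the data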
Rad51 HR inh = human RAD51 strand exchange inhibitors, primary screen, biochemical, fluorescence. DNA repair protein RAD51 homolog 1 (Homo sapiens), Q06609. actives 0.085% (n = 200,000). hRad51 DNA strand exchange, fluorescence dequenching. inhibition, % at 10 µM;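 active = inhibition above 40% at the single screening dose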
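Test system: preformed human Rad51 ssDNA filaments; also added: Donor/quencher-labelled 47-bp dsDNA substrate; doses: 10 µM final, single point; times: 37 °C 15-min filament assembly, 30-min compound preincubation, 15-min exchange; detection: FRET fluorescence dequenching, excitation 485 nm, emission 520 nm; read-out basis: Fluorescence-based percent inhibition, control- and blank-normalised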
WT yeast gro inh = growth inhibition of WT strain, primary screen, mitochondrial fusion inhibitor project, WT and mutant strains, chemical genetic; AID 1362, 2008; inhibition, % at 10 µM; mitochondrial fusion phenotypic screen; actives 2.1% (n = 190,000); in the data active = inhibition above about 58%; tested in S. cerevisiae
Lmaj promast = Leishmania major promastigote growth inhibition, primary screen; Leishmania major promastigotes, resazurin fluorescence viability; inhibition, % at 10 µM; actives 9% (n = 200,000); AID 1063, 2008; in the data active = inhibition above about 50%;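 note: promastigotes grown with compound for 44 hours at 28 °C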
Hits are given with their value; n = inactive; x = not tested or not shown.

SMILES	PMI act satM6P	PMI act	Calpain2 inh	Rad51 HR inh	WT yeast gro inh	Lmaj promast
CN1C(=O)NC(=O)C2(Cc3ccccc3N3CCOCC32)C1=O (stereo not given)	n	n	n	n	n	n
CCN(CC)P(c1n(C)cc[n+]1C)N(CC)CC	n	n	n	n	n	n
CCCCn1c(N)c(C(=O)OCC2CCCO2)c2nc3ccccc3nc21 (stereo not given)	n	n	n	n	n	100
CC[N+](CC)(CC)CC	x	x	n	n	x	x
Cc1ccc(O)c(C(=O)c2cc(C(=O)NCc3ccccc3)c(=O)n(Cc3ccccc3)c2)c1	n	n	n	n	n	78
c1ccc2c(CN3CCN(C4CCCCC4)CC3)c[nH]c2c1	n	n	n	n	n	75
COc1ccc(OCC#CCN2CCCCCC2)cc1	n	n	n	n	n	85
CN(CC#CCN1CCCC1)C(=O)c1cccc(Cl)c1	x	x	x	n	x	x
C(#CCN1CCCCC1)COCc1ccccc1	n	n	n	n	n	89
CC(C)(C)C(=O)NC1CCSC1=O (stereo not given)	n	n	n	n	n	n
Nc1c(C(=O)NCc2ccco2)c2nc3ccccc3nc2n1Cc1ccc(F)cc1	n	n	n	x	n	59
CN1C(=O)NC(=O)[C@]2(Cc3ccccc3N3CCN(c4ccccc4)CC32)C1=O (stereo not given in full)	2.1	n	n	n	n	n
CCN(CC)CCCC(C)N=C(c1ccccc1)c1c(O)n(C)c(=O)n(C)c1=O (stereo not given)	n	n	n	n	n	95
O[C@@H]1CCCC[C@H]1N1CCC(c2ccccc2)CC1	n	n	n	n	n	65
c1ccc2c(CN3CCCCCCC3)c[nH]c2c1	n	n	n	x	n	98
CCOC(=O)c1c(N)n(Cc2ccco2)c2nc3ccccc3nc12	n	n	n	n	n	n
O=C1NC(=O)N(CCc2ccc(F)cc2)C(=O)/C1=C/c1ccco1	2	n	n	n	n	n
CC1=C2C3OC(=O)C(C)C3CC[C@@]2(C)C=CC1=O (stereo not given in full)	x	x	n	n	x	x
CC(=O)N(C1=NCCCS1)c1ccc(F)cc1	n	n	n	n	n	n
CN1CCN(Cc2ccc(N)cc2)CC1	n	n	n	n	n	n
COc1cc(N)c(Cl)cc1C(=O)NC1CN2CCC1CC2 (stereo not given)	n	n	n	n	n	x
O=P(OCC(F)(F)C(F)F)(N1CCOCC1)N1CCOCC1	n	n	n	89	n	n
CC(=O)Nc1cc(C(=O)N2CCC3(CC2)OCCO3)ccc1Sc1ccc(F)cc1	n	n	n	n	n	n
O=C(COc1ccc(Cl)cc1)NC1CN2CCC1CC2 (stereo not given)	n	n	n	n	n	99
COC(=O)Nc1ccc(N=C(N)N[N+](=O)[O-])cc1	n	n	n	n	n	n
SMILES	PMI act satM6P	PMI act	Calpain2 inh	Rad51 HR inh	WT yeast gro inh	Lmaj promast
Cc1ccc(/C=C2/C(=O)NC(=O)N(CCc3ccc(F)cc3)C2=O)o1	n	n	n	n	n	n
COc1ccc(CCNCc2ccc(SC)cc2)cc1	n	n	n	n	n	63
CCN(CC)Cc1c[nH]c2ccccc12	n	n	n	n	n	n
Cc1ccc(CN2C3CCCC2CC(NC(=O)Nc2cccc(F)c2)C3)cc1 (stereo not given)	n	n	n	n	n	96
CCC(=NCCCN1CCOCC1)c1c(O)n(-c2ccccc2C)c(=O)[nH]c1=O	x	x	n	n	x	x
COCC(C)OC(=O)c1c(N)n(Cc2ccco2)c2nc3ccccc3nc12 (stereo not given)	n	n	n	n	n	95
CC(C)n1c(O)c(C2c3cc(Cl)ccc3Oc3[nH]c(=O)n(C(C)C)c(=O)c32)c(=O)[nH]c1=O (stereo not given)	x	x	n	n	x	x
COc1cccc(C(=O)C2CCCN(Cc3ccon3)C2)c1 (stereo not given)	n	n	n	n	n	n
COC(=O)C1=C(c2ccc(S(C)(=O)=O)cc2)C[C@@H]2CC[C@H]1N2C(=O)N1CCC(O)CC1	x	x	x	n	x	x
COc1ccc(C(=O)c2nc3ccccc3n2C(C)C)cc1	n	n	n	n	n	51
Nc1c(C(=O)NCc2ccco2)c2nc3ccccc3nc2n1Cc1ccccc1	n	n	n	x	n	n
O=c1[nH]c(=O)n(Cc2ccco2)c(O)c1C=NCCN1CCNCC1	x	x	n	n	x	x
CN(Cc1c[nH]c2ccccc12)C1CCCCC1	n	n	n	x	n	70
CCN1CCN(Cc2ccc(OC(F)(F)F)cc2)CC1	n	n	n	n	n	89
O=C1NC(=O)[C@]2(Cc3ccccc3N3CCN(c4ccccc4)CC32)C(=O)N1c1ccccc1 (stereo not given in full)	2.1	n	n	n	n	n
Cn1c(O)c(C=NCCN2CCNCC2)c(=O)[nH]c1=O	x	x	n	x	x	x
O=C(c1cc(C(=O)NCc2ccccc2)c(=O)n(Cc2ccccc2)c1)c1cc(Br)ccc1O	n	n	n	n	n	99
O=C(Oc1ccc([N+](=O)[O-])cc1)N1CCC(N2CCCCC2)CC1	n	n	n	n	n	93
c1ccc(NC2=NCCS2)cc1	x	x	n	n	x	x
CC(C)CCn1c(N)c(C(=O)OCC2CCCO2)c2nc3ccccc3nc21 (stereo not given)	n	n	n	n	n	54
Cc1nn(Cc2ccccc2)c(Cl)c1C(=O)OCC(=O)N1CCCC1	n	n	n	n	n	n
CC(C)c1ccc(N2C(=O)NC(=O)/C(=C\C=C\c3ccco3)C2=O)cc1	n	n	n	n	n	67
CC(=O)NC(Cc1ccc(N(CCCl)CCCl)cc1)C(=O)NC(CC(C)C)C(=O)O (stereo not given)	2	n	n	n	n	n
NC1=NC(=O)C(c2ccccc2)O1 (stereo not given)	n	n	n	x	n	x
Clc1ccccc1CN1CCN(c2cccc3[nH]ccc23)CC1	x	x	n	n	x	x
SMILES	PMI act satM6P	PMI act	Calpain2 inh	Rad51 HR inh	WT yeast gro inh	Lmaj promast
CC(C)N(Cc1ccco1)/N=C/c1c(O)n(Cc2ccccc2)c(=O)[nH]c1=O	x	x	n	x	x	x
O=C1NC(=O)N(Cc2ccccc2)C(=O)/C1=C/C=C/c1ccco1	x	x	n	n	x	x
CCCn1ncc(CN2CCCC(C(=O)c3cccc(OC)c3)C2)c1C (stereo not given)	n	n	n	n	n	n
Oc1ccc(C2=CCNCC2)cc1O	x	x	x	n	x	x
CCCn1c(C(=O)c2ccc(OC)cc2)nc2ccccc21	n	n	n	n	n	n
CN(N)N=Nc1nc2c([nH]1)c(=O)n(C)c(=O)n2C	x	x	n	n	x	x
CCCCn1c(N)c(C(=O)OCCOC)c2nc3ccccc3nc21	x	x	n	n	x	x
CCOC(=O)c1nsnc1NCCCl	n	n	n	n	n	n
CCN1C(=O)/C(=C/c2ccc(N(CC)CC)cc2OC)C(=O)NC1=S	n	n	n	n	n	99
